Common to all, as to format: functional, cell-based
In one assay the test system is HCT-15. The experiment in a line: Cytotoxicity against human HCT-15 cells by sulforhodamine B assay. The procedure, abridged:
(§1)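 Log-phase cells seeded at 10⁴ cells/well and allowed to attach for 24 h at 37 °C, 5% CO₂. Then exposed to test samples over a 1:10 serial dilution series for 48 h under the same conditions, four replicate wells per condition. Fixed with 50% chilled TCA for 1 h at 4 °C, stained with sulforhodamine B, and the bound dye dissolved in Tris buffer.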

Assay [1] in a line: Cytotoxicity against human 502713 cells by sulforhodamine B assay. The procedure, abridged:
as §1
Background: The SRB assay estimates cell density from bound dye.

A further assay relates to HEp-2. The assay is described as follows: Cytotoxicity against human HEP2 cells by sulforhodamine B assay. The procedure, abridged:
as §1

The subject of the next assay is A549. The experiment in a line: Cytotoxicity against human A549 cells by sulforhodamine B assay. The procedure, abridged: as §1
Another assay has as its system DU-145. The experiment in a line: Cytotoxicity against human DU145 cells by sulforhodamine B assay. The procedure, abridged: as §1
A further assay relates to PC-3. The experiment in a line: Cytotoxicity against human PC-3 cells by sulforhodamine B assay. The procedure, abridged:
as §1

Another assay concerns SF-295. The assay is described as follows: Cytotoxicity against human SF295 cells by sulforhodamine B assay. The procedure, abridged: as §1

As usually defined, the IC50 is the concentration that gives 50% inhibition. As for `COc1cc([C@@H]2c3cc4c(cc3[C@@H](n3cc(CNc5cccc(Cl)c5)nn3)[C@H]3COC(=O)[C@H]23)OCO4)cc(OC)c1O`, the IC50 amounted to 4220 nM in the assay on HCT-15; 980 nM in assay [1]; 1220 nM with HEp-2; 8630 nM in the assay on A549; 4160 nM with DU-145; 1370 nM in the assay with PC-3. The compound also gave an IC50 with SF-295 of 3110 nM.
As to `COc1cc([C@@H]2c3cc4c(cc3[C@@H](n3cc(CNc5ccccc5C)nn3)[C@H]3COC(=O)[C@H]23)OCO4)cc(OC)c1O`, the IC50 in the assay on HCT-15 was determined as 140 nM; in assay [1] it was 620 nM; with HEp-2, 1500 nM; with A549 it was 5170 nM; in the assay with DU-145 it was 1190 nM; with PC-3, 1530 nM. This compound yielded a half-maximal inhibitory concentration (IC50) with SF-295 of 960 nM.
As for `COc1cc([C@@H]2c3cc4c(cc3[C@@H](n3cc(CNc5ccccc5)nn3)[C@H]3COC(=O)[C@H]23)OCO4)cc(OC)c1O`, the IC50 was 400 nM in the assay on HCT-15; 680 nM in assay [1]; 2960 nM in the assay on HEp-2; 7460 nM with A549; 1090 nM with DU-145; 1030 nM in the assay with PC-3. Half-maximal inhibition in the assay with SF-295 (IC50) required 700 nM.
As for `COc1cc([C@@H]2c3cc4c(cc3[C@@H](n3cc(CNc5cccc(Cl)c5)nn3)[C@H]3COC(=O)[C@H]23)OCO4)cc(OC)c1OC`, the IC50 is 340 nM in the assay on HCT-15; 710 nM in assay [1]; 1370 nM with HEp-2; 4990 nM in the assay on A549; 930 nM in the assay with DU-145; 1180 nM in the assay on PC-3. In the assay with SF-295, this compound showed an IC50 of 840 nM.
Turning to `COc1cc([C@@H]2c3cc4c(cc3[C@@H](n3cc(CNc5ccccc5C)nn3)[C@H]3COC(=O)[C@H]23)OCO4)cc(OC)c1OC`, the IC50 in the assay with HCT-15 stood at 360 nM; in assay [1] it was 780 nM; with HEp-2, 9140 nM; in the assay on A549, 7880 nM; with DU-145, 1060 nM; in the assay with PC-3, 1090 nM. In the assay with SF-295, this compound showed a half-inhibitory concentration (IC50) of 1940 nM.
Turning to `COc1cc([C@@H]2c3cc4c(cc3[C@@H](n3cc(CNc5cccc([N+](=O)[O-])c5)nn3)[C@H]3COC(=O)[C@H]23)OCO4)cc(OC)c1O`, the IC50 with HCT-15 turned out to be 1550 nM; in assay [1] it was 1190 nM; with HEp-2, 4100 nM; with A549 it was 7430 nM; in the assay on DU-145, 4370 nM; with PC-3, 6630 nM. In the assay on SF-295, this compound showed an IC50 of 4200 nM.
Turning to `COc1cc([C@@H]2c3cc4c(cc3[C@@H](n3cc(CNc5ccccc5)nn3)[C@H]3COC(=O)[C@H]23)OCO4)cc(OC)c1OC`, the IC50 in the assay with HCT-15 stood at 140 nM; in assay [1], 610 nM; in the assay with HEp-2 it was 4640 nM; in the assay with A549, 6100 nM; in the assay on DU-145, 1120 nM; in the assay with PC-3 it was 880 nM. Besides, the IC50 in the assay with SF-295 was 780 nM.
As to `COc1cc([C@@H]2c3cc4c(cc3[C@H](O)[C@H]3COC(=O)[C@H]23)OCO4)cc(OC)c1OC` [PODOFILOX], the IC50 came to 1000 nM with HCT-15; 3880 nM in assay [1]; 1420 nM in the assay with HEp-2; 7630 nM with A549; 2970 nM in the assay on DU-145; 18900 nM with PC-3. In the assay with SF-295, this compound displayed an IC50 of 5690 nM.
In the case of `COc1cc([C@@H]2c3cc4c(cc3[C@@H](n3cc(CNc5ccccc5Cl)nn3)[C@H]3COC(=O)[C@H]23)OCO4)cc(OC)c1OC`, the concentration for half-maximal inhibition (IC50) came to 1430 nM with HCT-15; 1880 nM in assay [1]; 1260 nM in the assay with HEp-2; 9240 nM in the assay with A549; 3570 nM in the assay on DU-145; 3450 nM with PC-3. The compound also displayed an IC50 in the assay with SF-295 of 1000 nM.
As to `COc1cc([C@@H]2c3cc4c(cc3[C@@H](O[C@@H]3O[C@@H]5CO[C@@H](C)O[C@H]5[C@H](O)[C@H]3O)[C@H]3COC(=O)[C@H]23)OCO4)cc(OC)c1O` [ETOPOSIDE], the half-inhibitory concentration (IC50) with HCT-15 is 1480 nM; in assay [1], 2420 nM; in the assay with HEp-2, 2150 nM; in the assay on A549 it was 5620 nM; in the assay on DU-145, 3850 nM; in the assay with PC-3, 17400 nM. In the assay with SF-295, this compound registered an IC50 of 13300 nM.
Take `COc1cc([C@@H]2c3cc4c(cc3[C@@H](n3cc(CNc5cccc([N+](=O)[O-])c5)nn3)[C@H]3COC(=O)[C@H]23)OCO4)cc(OC)c1OC`: the half-inhibitory concentration (IC50) in the assay on HCT-15 came out at 40 nM; in assay [1], 560 nM; with HEp-2, 3650 nM; in the assay with A549 it was 5780 nM; in the assay on DU-145 it was 650 nM; in the assay with PC-3, 740 nM. Further, the IC50 in the assay on SF-295 came to 680 nM.

The values are drawn from ChEMBL document CHEMBL1140198, “Studies on novel 4beta-[(4-substituted)-1,2,3-triazol-1-yl] podophyllotoxins as potential anticancer agents” (Eur J Med Chem, 2008).
